pIC50: −log10 of the molar value.
How the values were obtained:
PTPH1 = molecular target: T1, PTPH1 (Homo sapiens, UniProt P26045); test: PTP activity assay with pNPP, PTPH1; type: biochemical
T1 sequence (P26045 1-913): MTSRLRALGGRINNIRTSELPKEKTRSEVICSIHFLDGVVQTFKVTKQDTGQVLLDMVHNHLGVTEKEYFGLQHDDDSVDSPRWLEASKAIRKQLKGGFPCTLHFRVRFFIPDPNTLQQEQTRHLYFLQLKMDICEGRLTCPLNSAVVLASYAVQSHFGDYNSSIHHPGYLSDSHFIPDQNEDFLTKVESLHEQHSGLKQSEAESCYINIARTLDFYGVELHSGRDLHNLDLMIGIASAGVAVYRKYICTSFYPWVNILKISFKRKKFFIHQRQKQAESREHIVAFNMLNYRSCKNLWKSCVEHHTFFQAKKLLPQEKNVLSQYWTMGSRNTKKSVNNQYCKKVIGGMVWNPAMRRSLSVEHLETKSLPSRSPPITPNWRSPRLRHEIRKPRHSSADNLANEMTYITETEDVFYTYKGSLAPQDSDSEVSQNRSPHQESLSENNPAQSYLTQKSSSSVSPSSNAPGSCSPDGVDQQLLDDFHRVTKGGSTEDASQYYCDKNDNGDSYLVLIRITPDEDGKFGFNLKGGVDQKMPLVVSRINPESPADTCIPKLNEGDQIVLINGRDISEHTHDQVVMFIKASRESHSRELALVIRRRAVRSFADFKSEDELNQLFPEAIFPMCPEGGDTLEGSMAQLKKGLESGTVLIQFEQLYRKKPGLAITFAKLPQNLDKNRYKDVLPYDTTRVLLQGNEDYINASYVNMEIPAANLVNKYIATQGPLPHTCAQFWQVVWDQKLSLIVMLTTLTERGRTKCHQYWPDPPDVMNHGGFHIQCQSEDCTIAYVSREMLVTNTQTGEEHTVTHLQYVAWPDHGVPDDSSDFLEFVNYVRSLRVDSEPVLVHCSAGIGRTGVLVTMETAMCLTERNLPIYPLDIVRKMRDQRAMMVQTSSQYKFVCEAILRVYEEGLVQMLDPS

panel of 24 phosphatases = test: Selectivity profiling against panel of 24 phosphatases; type: biochemical; conditions: for inhibitory activity against the phosphatases in the panel: at 200 μM concentration; for preference (selectivity) for LMW-PTP over the panel of other PTPs: over all 24 other phosphatases
LMW-PTP [1] = molecular target: T2, LMW-PTP (Homo sapiens, UniProt P24666); type: biochemical; conditions: for IC50: read-out: IC50 against LMW-PTP, weak ligands, values in mM; for mode of inhibition of LMW-PTP: Lineweaver-Burk, pNPP as substrate
T2 sequence (P24666 1-158): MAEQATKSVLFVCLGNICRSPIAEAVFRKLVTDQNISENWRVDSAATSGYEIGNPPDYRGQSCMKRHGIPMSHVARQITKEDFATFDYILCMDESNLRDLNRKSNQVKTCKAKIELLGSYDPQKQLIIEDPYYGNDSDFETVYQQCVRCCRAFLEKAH

SHP2 = molecular target: T3, SHP2 (Homo sapiens, UniProt Q06124); test: PTP activity assay with pNPP, SHP2; type: biochemical; conditions: read-out: IC50 for SHP2; values in mM
T3 sequence (Q06124 1-593): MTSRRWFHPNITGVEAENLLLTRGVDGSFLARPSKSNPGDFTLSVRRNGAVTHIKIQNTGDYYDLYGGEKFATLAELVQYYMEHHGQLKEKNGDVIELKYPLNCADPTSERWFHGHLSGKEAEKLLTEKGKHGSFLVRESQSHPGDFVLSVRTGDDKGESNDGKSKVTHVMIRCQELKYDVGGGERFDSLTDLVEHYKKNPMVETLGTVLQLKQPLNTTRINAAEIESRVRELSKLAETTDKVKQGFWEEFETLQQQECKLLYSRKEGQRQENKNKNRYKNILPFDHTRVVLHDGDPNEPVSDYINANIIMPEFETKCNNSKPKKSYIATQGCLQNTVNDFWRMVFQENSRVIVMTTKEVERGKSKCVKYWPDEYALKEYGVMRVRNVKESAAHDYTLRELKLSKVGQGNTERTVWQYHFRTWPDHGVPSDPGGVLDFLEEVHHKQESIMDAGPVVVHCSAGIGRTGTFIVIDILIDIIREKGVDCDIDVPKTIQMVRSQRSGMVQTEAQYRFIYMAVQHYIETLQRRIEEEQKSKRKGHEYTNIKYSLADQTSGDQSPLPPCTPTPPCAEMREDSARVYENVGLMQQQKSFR

PTP1B = molecular target: T4, PTP1B (Homo sapiens, UniProt P18031); test: PTP activity assay with pNPP, PTP1B; type: biochemical; conditions: read-out: IC50 for PTP1B; values in mM
T4 sequence (P18031 1-435): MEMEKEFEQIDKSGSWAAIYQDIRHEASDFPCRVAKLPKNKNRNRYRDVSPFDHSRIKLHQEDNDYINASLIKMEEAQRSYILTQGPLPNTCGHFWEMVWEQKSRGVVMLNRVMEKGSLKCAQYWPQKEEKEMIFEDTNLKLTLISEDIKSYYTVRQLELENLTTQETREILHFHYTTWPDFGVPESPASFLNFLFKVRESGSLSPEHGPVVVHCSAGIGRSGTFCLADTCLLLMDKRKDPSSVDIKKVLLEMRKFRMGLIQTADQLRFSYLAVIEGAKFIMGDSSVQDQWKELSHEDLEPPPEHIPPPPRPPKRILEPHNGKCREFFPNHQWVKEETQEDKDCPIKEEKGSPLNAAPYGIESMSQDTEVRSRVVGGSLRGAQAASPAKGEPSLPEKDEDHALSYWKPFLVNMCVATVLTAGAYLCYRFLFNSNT

[2] = system: insulin induced AKT phosphorylation in HepG2 cells; test: Insulin induced AKT phosphorylation in HepG2 cells; type: cell-based; conditions: 2 h pretreatment, 50 nM insulin 30 min, compound 33 at 16 μM
Method in brief: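 HepG2 cells grown in DMEM with 10% FBS at 37 °C and 5% CO2. At 60-80% confluence, cells were serum-starved overnight, then given vehicle or test compound for 2 h. They were left unstimulated or stimulated with 50 nM insulin for 30 min, then lysed. Immunoblotting used a 10% polyacrylamide gel with anti-phospho-AKT and anti-AKT antibodies, ECL detection and densitometry. pAKT/AKT ratios were normalized to vehicle.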

LMW-PTP [3] = molecular target: T2, LMW-PTP; test: Screen of SPAA-based focused library at ~10 μM, LMW-PTP; type: biochemical; conditions: compound concentration ~10 μM, crude library wells

With `O=C(Nc1cnc2ccccc2c1)C(c1ccccc1)S(=O)(=O)O` (centres unmarked) [compound 6] the pIC50 (PTPH1) was less than 3.70 and the “inhibitory activity against the phosphatases in the panel” value (“inhibitory activity … in the panel” for short) (panel of 24 phosphatases) was “no inhibitory activity”.

With `O=C(Nc1ccccc1)C(c1ccccc1)S(=O)(=O)O` (centres unmarked) [compound 9] the “inhibitory activity toward LMW-PTP (in words)” value (LMW-PTP [1]) was “significantly reduced activities” and the “fold decrease in inhibitory activity versus compound 7” value (LMW-PTP [1]; relative to compound 7) was greater than 15 fold.

`NC(=O)C(c1ccccc1)S(=O)(=O)O` (centres unmarked) [SPAA, SulfoPhenyl Acetic Amide] was tested, and the IC50 (LMW-PTP [1]) was 2 mM, the IC50 (SHP2) was greater than 50 mM and the IC50 (PTP1B) was greater than 50 mM.

`Cc1c(Br)cc(NC(=O)C(c2ccccc2)S(=O)(=O)O)cc1Br` (centres unmarked) [compound 1] gave a pIC50 (PTPH1) of less than 3.70.

With `O=C(Cc1ccccc1)Nc1nc2ccc([N+](=O)[O-])cc2s1` [compound 33] the “inhibitory activity toward LMW-PTP (in words)” value (LMW-PTP [1]) was “completely abolishes” and the “effect on insulin induced AKT phosphorylation (in words)” value [2] was “no effect”.

With `CCOC(=O)c1ccc2nc(NC(=O)C(c3ccccc3)S(=O)(=O)O)sc2c1` (centres unmarked) [compound 32] the “fold more active than compound 7 against LMW-PTP” value (LMW-PTP [1]) was 2.5 fold.

For `O=C(Nc1nc2ccc([N+](=O)[O-])cc2s1)C(c1ccccc1)S(=O)(=O)O` (centres unmarked) [compound 28], the “fold more active than compound 7 against LMW-PTP” value (LMW-PTP [1]) was 3.5 fold, the “mode of inhibition of LMW-PTP” value (LMW-PTP [1]) was “competitive” and the pIC50 (PTPH1) was less than 4.00. For the same compound, the “preference (selectivity) for LMW-PTP over the panel of other PTPs” value (panel of 24 phosphatases) was “over 50 fold”.

For `O=C(Nc1cc(C(F)(F)F)cc(C(F)(F)F)c1)C(c1ccccc1)S(=O)(=O)O` (centres unmarked) [compound 8], the pIC50 (PTPH1) was less than 3.70.

`O=C(Nc1ccc(-n2ccnc2)cc1)C(c1ccccc1)S(=O)(=O)O` (centres unmarked) [compound 4] showed a pIC50 (PTPH1) of less than 4.00.

In the case of `O=C(Nc1ccc(OCc2ccccc2)c(Cl)c1)C(c1ccccc1)S(=O)(=O)O` (centres unmarked) [compound 2], the pIC50 (PTPH1) was less than 3.70.

For `O=C(Nc1ccc2nc(C(F)(F)F)[nH]c2c1)C(c1ccccc1)S(=O)(=O)O` (centres unmarked) [compound 3], the pIC50 (PTPH1) was less than 3.70, the “inhibitory activity … in the panel” value (panel of 24 phosphatases) was “no inhibitory activity” and the “preference (selectivity) for LMW-PTP over the panel of other PTPs” value (panel of 24 phosphatases) was “greater than 35 fold”.

In the case of `CCCNC(=O)C(c1ccccc1)S(=O)(=O)O` (centres unmarked) [compound 11], the “inhibitory activity toward LMW-PTP (in words)” value (LMW-PTP [1]) was “inactive” and the “inhibition against LMW-PTP in library screen” value (LMW-PTP [3]) was “inactive”.

`O=C(Nc1nccs1)C(c1ccccc1)S(=O)(=O)O` (centres unmarked) [compound 10] was tested, and the “inhibitory activity toward LMW-PTP (in words)” value (LMW-PTP [1]) was “significantly reduced activities”.

`O=C(Nc1nc2ccccc2s1)C(c1ccccc1)S(=O)(=O)O` (centres unmarked) [compound 7] was tested, and the “mode of inhibition of LMW-PTP” value (LMW-PTP [1]) was “competitive” and the pIC50 (PTPH1) was less than 3.70.

Compound `O=S(=O)(O)CCN1CCOCC1` [MES] has an IC50 (LMW-PTP [1]) greater than 10 mM.

In the case of `O=C(Nc1ccc(N2CCOCC2)cc1)C(c1ccccc1)S(=O)(=O)O` (centres unmarked) [compound 5], the pIC50 (PTPH1) was less than 3.70 and the “inhibitory activity … in the panel” value (panel of 24 phosphatases) was “no inhibitory activity”.

— publication PMC6348062 (Journal of medicinal chemistry, 2016)
